Data set [1] in a line: Cmax in leukemic patient with pulmonary aspergillosis at 200 mg twice daily, po on day 7. It is filed as ADME, organism-based. Further details: dose 200 mg, route oral. Conditions: human, in vivo. In outline: (§1)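 Patients' citrated blood drawn just before and 2, 4, 6 and 12 h after a dose on days 2, 7 and 14 of therapy. Plasma was analysed by HPLC: acetonitrile precipitation, C18 column, UV detection at 255 nm. AUC over the 0–12 h dosing interval used the linear trapezoidal rule during rise and the log trapezoidal rule during decay. Cmax and trough were summarised descriptively.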

For data set [2], the system named is Candida albicans. In words: Growth inhibition of Candida albicans ATCC 95020 at 0.2 to 25 mg/L. It is filed as functional. The gist of the method: (§2)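 Agar-well diffusion bioassay. Overnight YPD culture at 35°C was diluted to 1.5 x 10^7 CFU/ml inoculum. Agar contained yeast nitrogen base, glucose and phosphate buffer pH 5.5. Wells held 25 µl spiked plasma standards (8 points, 0.2–25 mg/liter). Plates stood 2 h at 4°C for diffusion, then 14 h at 35°C. Inhibition zones: four diameters by caliper.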

Data set [3] is filed under the species Homo sapiens. As to the kind of experiment: Trough level in patient with invasive mycoses on day 1. It is filed as ADME, organism-based. Particulars: in vivo.
In data set [4] the test system is Homo sapiens. As to the kind of experiment: Trough concentration in leukemic patient with pulmonary aspergillosis at 200 mg twice daily, po on day 7. The data set is classed as ADME, organism-based. Conditions: in vivo. The gist of the method: as §1
Data set [5] is described as follows: Cmax in leukemic neutropenic patient with pulmonary aspergillosis at 300 mg twice daily, po. The data set is classed as ADME, organism-based. Further details: dose 300 mg, route oral. Particulars: human, in vivo. The gist of the method: as §1
Data set [6] can be described thus: AUC in leukemic neutropenic patient with pulmonary aspergillosis at 300 mg twice daily, po on day 7. It is filed as ADME, organism-based. Particulars: human, plasma. In outline: as §1
Data set [7] is described as follows: AUC in leukemic patient with pulmonary aspergillosis at 200 mg twice daily, po on day 7. The data set is classed as ADME, organism-based. Conditions: human, plasma. The gist of the method: as §1
The nature of data set [8]: Cmax in patient with invasive mycoses on day 1. The data set is classed as ADME, organism-based. Particulars: human, in vivo.
In data set [9] the test system is Homo sapiens. As to the kind of experiment: Trough level in leukemic neutropenic patient with pulmonary aspergillosis at 300 mg twice daily, po. It is filed as ADME, organism-based. Particulars: in vivo. The gist of the method:
as §1

Data set [10] has as its system Homo sapiens. In words: Trough concentration in leukemic patient with pulmonary aspergillosis at 200 mg twice daily, po on day 14. It is filed as ADME, organism-based. Conditions: in vivo. In outline:
as §1

The nature of data set [11]: Cmax in leukemic patient with pulmonary aspergillosis at 200 mg twice daily, po on day 14. The data set is classed as ADME, organism-based. Further details: dose 200 mg, route oral. Particulars: human, in vivo. In outline: as §1
The next data set concerns Kluyveromyces marxianus. As to the kind of experiment: Growth inhibition of Candida kefyr B11501 at 0.2 to 25 mg/L. It is filed as functional. The gist of the method:
as §2

Data set [12] relates to Candida albicans. In words: Growth inhibition of Candida albicans mutant DSY2621 at 0.2 to 25 mg/L. The data set is classed as functional. In outline: as §2
Data set [13] can be described thus: AUC in leukemic neutropenic patient with pulmonary aspergillosis at 300 mg twice daily, po on day 1. The data set is classed as ADME, organism-based. Conditions: human, plasma.
Data set [14] is described as follows: AUC in leukemic patient with pulmonary aspergillosis at 200 mg twice daily, po on day 14. Particulars: human, plasma. The data set is classed as ADME, organism-based. In outline:
as §1

We go through 1 compound from ChEMBL document CHEMBL1142163 (Antimicrob Agents Chemother, 2007).

For orientation: Cmax means the peak of the concentration-time curve. Broadly, the AUC is concentration integrated over time. Low values mean less exposure, high ones more exposure.

Molecules are shown by their SMILES.

In the case of `C[C@@H](c1ncncc1F)[C@](O)(Cn1cncn1)c1ccc(F)cc1F` [VORICONAZOLE], the maximum concentration (Cmax) in data set [1] was 1900 ng/mL; in [5], 4300 ng/mL; in [8], 6000 ng/mL; in data set [11], 300 ng/mL. Also, the Inhibition in the data set on Candida albicans [2] is given as 21 mm; in the data set on Kluyveromyces marxianus, 23 mm; in the data set with Candida albicans [12], 17 mm. The Cmin was 3000 ng/mL in the data set listed under Homo sapiens [3], 500 ng/mL in the data set with Homo sapiens [4], 2600 ng/mL in the data set on Homo sapiens [9] and 200 ng/mL with Homo sapiens [10]. In addition, the AUC in data set [6] was determined as 40500 ng·h/mL; in [7], 12900 ng·h/mL; in [13], 43000 ng·h/mL; in data set [14], 2900 ng·h/mL.
